Most compounds without a hit are left out; they make up all but 4.6% or so of the library.
GPR7 antagonist: antagonists of human GPR7 (neuropeptides B/W receptor 1) | AID 1861 | GPR7-expressing cells, fluorescence antagonist assay | inhibition, % at 4.4 µM | hit rate 1.1% among 290,000 | P48145; in the data active = inhibition above about 16%, passing the limit was not always enough;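 also: cells stimulated with the agonist NPW; 0% = agonist with vehicle and 100% = vehicle without agonist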
OX1R antag-1: antagonists of human orexin 1 receptor (OX1R). OX1R-expressing cells, FRET antagonist read-out. inhibition, % at 6.6 µM. hit rate 1.8% among 330,000; in the data active = inhibition mostly above about 38%, no sharp cut-off; inactive = mostly below about 40%;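 also: 0% = agonist challenge alone and 100% = reference antagonist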
TAAR1 antag: human TAAR1 antagonism; CHO RD-HGA16 TAAR1, Fluo-8 calcium fluorescence, antagonist; hit rate 1.5% among 360,000; inhibition, % at 3 µM; Q96RJ0;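 active = inhibition above a per-plate cutoff, the mean inhibition of test compounds on that plate plus 3 SD, cut at about 49% in these data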;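 also: 0% = DMSO plus EC80 beta-PEA response and 100% = DMSO alone without agonist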
Target sequence (Q96RJ0 whole entry, looked up): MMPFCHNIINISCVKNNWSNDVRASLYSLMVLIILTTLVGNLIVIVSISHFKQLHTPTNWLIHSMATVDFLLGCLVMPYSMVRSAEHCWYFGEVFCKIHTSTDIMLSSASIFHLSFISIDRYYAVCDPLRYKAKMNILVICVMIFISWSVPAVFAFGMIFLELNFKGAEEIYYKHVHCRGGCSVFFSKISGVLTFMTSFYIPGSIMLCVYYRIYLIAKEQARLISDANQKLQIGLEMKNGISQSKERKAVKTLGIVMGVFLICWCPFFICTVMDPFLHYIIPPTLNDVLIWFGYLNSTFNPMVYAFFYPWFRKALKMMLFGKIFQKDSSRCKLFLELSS
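Assay system: RD-HGA16 CHO cells with stable hTAAR1 and Gα16 / Reagent: EC80 β-phenethylamine stimulus / Doses: 3 µM, single point / Timing: dye loading 75 min at 37 °C, then 30 min room temperature / Measured by: Fluo-8 intracellular calcium dye fluorescence, real-time kinetic reads / Controls: vehicle wells and EC80 agonist wells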
TAAR1 ag: human TAAR1 agonism; Q96RJ0; CHO RD-HGA16 TAAR1, Fluo-8 calcium fluorescence; vehicle wells 0%, saturating PEA agonist 100%; activation, % at 3 µM; hit rate 0.99% among 360,000; AID 624467;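 active = activation above the mean activation of all test compounds in the run plus 3 SD, cut at about 38% in these data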
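System: CHO-derived RD-HGA16 cells with stable Gα16 and human TAAR1 / Times: 17-24 h plating, Fluo-8 75 min 37 °C, 30 min RT / Technique: calcium-sensitive Fluo-8 signal, excitation 470-495, emission 515-575 nm / Measure: % activation relative to PEA EC100 response / Benchmarks: DMSO and PEA EC100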
CHO parental Ca: counter-screen: ATP calcium response change in parental CHO cells; parental CHO-K1, ATP-induced calcium, Fluo-8 fluorescence; inhibition, % at 5.6 µM; hit rate 0.63% among 330,000;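 active = inhibition above that plate's mean sample inhibition plus 3 SD, cut at about 26% in these data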;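 also: 0% = ATP-challenged DMSO wells and 100% = DMSO wells without ATP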
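Measured by: calcium-sensitive Fluo-8 fluorescence / Test system: CHO parental line / Controls: ATP-challenged DMSO wells low, unchallenged DMSO wells high / Measure: % inhibition / Compound: single nominal dose of 5.6 µM per compound / Replicates: single well per compound, no replicates / Reagent: ATP as calcium-mobilizing challenge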
OX1R antag-2: blocks the human orexin 1 receptor. AID 434989. inhibition, % at 5 µM. CHO/OX1R cells, Fluo-8 calcium fluorescence, orexin A. hit rate 0.43% among 330,000. O43613;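 active = inhibition above its plate's threshold, mean inhibition of all tested compounds on the plate plus 3 SD, cut at about 37% in these data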;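 also: 0% = orexin A challenge wells and 100% = SB-334867-A antagonist wells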
Numbers without * were called inactive; · = no result given.

SMILES	GPR7 antagonist	OX1R antag-1	TAAR1 antag	TAAR1 ag	CHO parental Ca	OX1R antag-2
CC(=O)Nc1ccc(S(=O)(=O)N2Cc3cnnn3-c3ccccc3C2C#N)cc1 (centres undefined)	·	·	-13	1	·	·
CSCCC(c1nnnn1-c1ccc2c(c1)OCCO2)N1CCC(n2c(=O)[nH]c3ccccc32)CC1 (centres undefined)	·	·	62*	13	·	·
Cc1ccc(N2C(=O)NC(=O)/C(=C/C=C/c3ccco3)C2=O)cc1	-2	15	51*	37	-10	2
Cc1cccc(C)c1-n1nnnc1C(c1ccnc2ccccc12)N1CCC2(CC1)C(=O)NCN2c1ccccc1 (centres undefined)	·	·	41	9	·	·
N/C(=N\[N+](=O)[O-])N1CCN(C(=O)OC2CCCC2)CC1	-1	2	-7	6	-2	-13
CN(C)C(=O)Oc1ccc2nnc3ccnn3c2c1	-15	36*	11	-2	-4	-6
O=[N+]([O-])c1ccc(N2CCCNCC2)c2ncccc12	-5	40*	8	3	-3	-6
CN(CC1COc2ccccc2O1)c1nc(-c2cccnc2)nc2ccccc12 (centres undefined)	2	74*	46	11	-34	-28
O=C(C[N+]12CCC(CC1)C(CO)C2)c1ccc([N+](=O)[O-])cc1 (centres undefined)	-6	59*	-4	1	-4	-6
COC(=O)C1=C(C(=O)OC)C2OC1c1cc3ccccc3cc12	·	·	58*	20	·	·
CC1CC(C)CC(C)C(O)C(C#N)=CC=CCC(C2CCCC2C(=O)O)OC(=O)CC(O)C(C)C1 (centres undefined)	·	·	-1	3	·	·
O=C1NC(=O)C(CCc2ccncc2)(Cc2ccc3c(c2)OCO3)C(=O)N1CCc1ccccc1 (centres undefined)	3	18	49*	19	-9	-17
COc1cccc(OCc2cc(C(=O)N3C[C@H]4C[C@@H](C3)c3cccc(=O)n3C4)no2)c1	1	·	-6	2	·	·
COc1ccc(CCNCc2ccc(Br)cc2)cc1OC	12	-2	-11	15	-13	-15
COc1cccc(C(c2nnnn2-c2ccc3c(c2)OCCO3)N2CCC(n3c(=O)[nH]c4ccccc43)CC2)c1OC (centres undefined)	·	·	79*	51*	·	·
O=C1NC(=O)N(c2ccc3c(c2)OCO3)C(=O)/C1=C\c1ccc(N2CCCCC2)o1	-5	71*	-2	27	-5	-4
Cc1cc(N2CCNC[C@H]2C)ccc1N1CCN[C@@H](C)C1	·	·	-13	1	·	·
OCCN1C2CCC1CC(O)(c1ccc(F)cc1)C2 (centres undefined)	-11	9	16	2	5	-11
O=C(CSC1c2ccccc2-c2ccccc21)N/N=C/c1ccccc1O	11	60*	38	8	-7	-1
O=[N+]([O-])c1ccc(N2CCCCC2)c2ncccc12	-3	44	3	0	-6	-23
COc1ccccc1CNCCc1cccc(Cl)c1	·	·	4	6	·	·
FC(F)(F)Oc1ccc(C2NCc3ccccc3-n3cccc32)cc1 (centres undefined)	11	17	16	8	-19	-42
COC(=O)C[C@]1(C(=O)OC)CN(C#N)N(c2ccc(Cl)cc2)C12c1ccccc1-c1ccccc12	24*	-5	-9	7	-11	-8
Nc1ccc2ccc3cccc[n+]3c2c1	1	36	8	40*	37*	12
C/C(=N\NC(N)=O)c1c(O)n(C)c(=O)n(C)c1=O	-15	14	-2	3	35*	-10
COC1C(OC(=O)c2ccc(C)[nH]2)C(O)C(Oc2ccc3c(O)c(NC(=O)c4ccc(O)c(CC=C(C)C)c4)c(=O)oc3c2Cl)OC1(C)C (centres undefined)	14	11	12	-2	32*	36
Cc1ccccc1N1C(=O)NC(=O)/C(=C/c2ccc(N3CCOCC3)o2)C1=O	-7	48*	-2	5	6	1
COC(=O)C1=C(c2ccc3ccccc3c2)C[C@@H]2CC[C@H]1N2C	·	17	-1	18	-12	-9
CCOC(=O)c1ccc(-[n+]2c(-c3ccccc3)cc(-c3ccccc3)cc2-c2ccccc2)cc1	·	28	·	·	8	2

Screens (PubChem BioAssay)
